Measured values from ChEMBL document CHEMBL4411273, “Polycyclic maleimide-based derivatives as first dual modulators of neuronal calcium channels and GSK-3β for Alzheimer's disease treatment” (Eur J Med Chem, 2019).

Assays:
Right cardiac atrium [1] = experiment: Negative inotropic activity in guinea pig spontaneously beating spontaneously beating right atrium assessed as decrease in developed tension; type: ADME, tissue-based; conditions: Cavia porcellus
In short: (§1)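 Isolated spontaneously beating guinea-pig right atrium. Cumulative compound addition from 0.1 to 100 µM. Percent decrease in atrial rate, and in developed tension (n = 7–8), versus control. EC50 from log concentration–response curves by Probit analysis; not calculated when maximum effect was <50%.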

Right cardiac atrium [2] = experiment: Negative inotropic activity in guinea pig spontaneously beating right atrium assessed as decrease in developed tension at 5 x 10^-5 M; type: ADME, tissue-based, Cavia porcellus; design: scale not given: the % may be the effect or the level left; conditions: 50 µM; in short: as §1
Left cardiac atrium [3] = experiment: Negative inotropic activity in guinea pig left atrium assessed as decrease in developed tension at 5 x 10^-5 M relative to control; type: ADME, tissue-based, Cavia porcellus; design: scale not given: the % may be the effect or the level left; conditions: 50 µM
In short: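 Isolated guinea-pig left atrium driven at 1 Hz. Cumulative compound concentrations from 0.1 to 100 µM. Percent decrease in developed tension versus control, n = 5–6. EC50 from log concentration–response curves by Probit analysis, n = 6–7; not calculated when maximum effect was <50%.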

Left cardiac atrium [4] = experiment: Negative inotropic activity in guinea pig left atrium assessed as decrease in developed tension; type: ADME, tissue-based; conditions: Cavia porcellus
Aorta [5] = experiment: Inhibition of calcium-induced contraction in K+-depolarized guinea pig aortic strips at 5 x 10^-5 M relative to control; type: tissue-based; conditions: Cavia porcellus
In short: (§2)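 Isolated guinea-pig aortic strips and ileum longitudinal smooth muscle, depolarized with 80 mM K+. Calcium-induced contraction measured with cumulative compound addition. Percent inhibition relative to control. IC50 from log concentration–response curves by Probit analysis, n = 6–7; not calculated when maximum effect was <50%.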

Ileum [6] = experiment: Inhibition of calcium-induced contraction in K+-depolarized guinea pig ileum; type: tissue-based; conditions: Cavia porcellus
Ileum [7] = experiment: Inhibition of calcium-induced contraction in K+-depolarized guinea pig ileum at 10^-6 M relative to control; type: tissue-based; conditions: Cavia porcellus; in short: as §2
[8] = test system: Voltage-gated calcium channel; experiment: Inhibition of K+-induced voltage gated calcium channel opening in human SH-SY5Y cells assessed as decrease in Ca2+ level at 10 uM after 10 mins by Fluo-4 dye-based fluorescence assay relative to control; type: cell-based
In short: (§3)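 Confluent SH-SY5Y cells (36–72 h after seeding) loaded with Fluo-4, washed with Krebs-HEPES, then incubated 10 min with compound or DMSO. Depolarized by injecting KCl to 70 mM and fluorescence followed for 2 min. Fmax taken after 5% Triton X lysis, Fmin after MnCl2. Ca2+ rise expressed against K+-induced rise without compound; blind testing, at least three independent experiments in triplicate, mean ± SEM. IC50 obtained by sigmoidal regression.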

[9] = target: Voltage-gated calcium channel; experiment: Inhibition of K+-induced voltage gated calcium channel opening in human SH-SY5Y cells assessed as decrease in Ca2+ level after 10 mins by Fluo-4 dye-based fluorescence assay; type: cell-based; in short: as §3
[10] = Cytotoxicity against human SH-SY5Y cells assessed as cell viability at 10 uM after 48 hrs by MTT assay relative to control; type: cell-based; conditions: read-out: Activity
In short: (§4)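 SH-SY5Y cells seeded at 70 000 cells/well, exposed before confluence to compounds in MEM/F12 with 10% FBS for 24 h, then fresh medium with 1% FBS plus compounds for a further 24 h. MTT 1.2 mM for 2 h in dark; formazan dissolved in DMSO, absorbance at 540 nm. Viability expressed as percent of vehicle (DMSO)-treated cells; three independent experiments, mean ± SEM.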

[11] = target: Glycogen synthase kinase-3 beta (Homo sapiens) (UniProt P49841); experiment: Inhibition of GSK3beta (unknown origin) assessed as residual activity at 50 uM pre-incubated for 30 mins followed by ULight-GS (Ser641/pSer657) peptide substrate addition and measured after 1 hr by TR-FRET assay relative to control
In short: (§5)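 TR-FRET (LANCE Ultra) kinase assay at 22 °C in 50 mM HEPES pH 7.5, 1 mM EGTA, 10 mM MgCl2, 2 mM DTT, 0.01% Tween-20, 3% DMSO. GSK-3β (0.5 nM final) preincubated 30 min with compound; ATP 10 µM and ULight-GS peptide 50 nM (final) added for 1 h. Stopped with 24 mM EDTA plus 2 nM Eu-anti-phospho-GS antibody, 1 h. Read at ex 320 nm, em 615/665 nm. Residual activity relative to DMSO; three separate experiments, mean ± SD.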

[12] = Cytotoxicity against human SH-SY5Y cells assessed as cell viability at 30 uM after 48 hrs by MTT assay relative to control; type: cell-based; conditions: read-out: Activity; in short: as §4
Right cardiac atrium [13] = experiment: Negative chronotropic activity in guinea pig spontaneously beating right atrium assessed as decrease in atrial rate at 5 x 10^-5 M; type: ADME, tissue-based, Cavia porcellus; design: scale not given: the % may be the effect or the level left; conditions: 50 µM; in short: as §1
Ileum [14] = experiment: Inhibition of calcium-induced contraction in K+-depolarized guinea pig ileum at 5 x 10^-5 M relative to control; type: tissue-based; conditions: Cavia porcellus; in short: as §2
Right cardiac atrium [15] = experiment: Negative chronotropic activity in guinea pig spontaneously beating right atrium assessed as decrease in atrial rate at 10^-5 M; type: ADME, tissue-based, Cavia porcellus; design: scale not given: the % may be the effect or the level left; conditions: 10 µM; in short: as §1
Left cardiac atrium [16] = experiment: Negative inotropic activity in guinea pig left atrium assessed as decrease in developed tension at 10^-5 M relative to control; design: scale not given: the % may be the effect or the level left; conditions: 10 µM
[17] = test system: Left cardiac atrium (Cavia porcellus); experiment: Negative inotropic activity in guinea pig left atrium driven at 1 Hz assessed as decrease in developed tension at 10^-5 M; design: scale not given: the % may be the effect or the level left; conditions: 10 µM
[18] = target: Glycogen synthase kinase-3 beta (Homo sapiens) (UniProt P49841); experiment: Inhibition of GSK3beta (unknown origin) assessed as residual activity at 3.12 uM pre-incubated for 30 mins followed by ULight-GS (Ser641/pSer657) peptide substrate addition and measured after 1 hr by TR-FRET assay relative to control; in short: as §5
Right cardiac atrium [19] = experiment: Negative chronotropic activity in guinea pig spontaneously beating right atrium assessed as decrease in atrial rate at 10^-7 M; type: ADME, tissue-based, Cavia porcellus; design: scale not given: the % may be the effect or the level left; conditions: 0.1 µM
Aorta [20] = experiment: Inhibition of calcium-induced contraction in K+-depolarized guinea pig aortic strips at 10^-6 M relative to control; conditions: Cavia porcellus, read-out: INH
Ileum [21] = experiment: Inhibition of calcium-induced contraction in K+-depolarized guinea pig ileum at […] relative to control; conditions: Cavia porcellus, read-out: INH
Right cardiac atrium [22] = experiment: Negative chronotropic activity in guinea pig spontaneously beating right atrium assessed as decrease in atrial rate at 10^-6 M; type: ADME, tissue-based, Cavia porcellus; design: scale not given: the % may be the effect or the level left; conditions: 1 µM; in short: as §1
Ileum [23] = experiment: Inhibition of calcium-induced contraction in K+-depolarized guinea pig ileum at 10^-5 M relative to control; type: tissue-based; conditions: Cavia porcellus; in short: as §2

Chain of Glycogen synthase kinase-3 beta (Homo sapiens) (P49841 whole entry, looked up): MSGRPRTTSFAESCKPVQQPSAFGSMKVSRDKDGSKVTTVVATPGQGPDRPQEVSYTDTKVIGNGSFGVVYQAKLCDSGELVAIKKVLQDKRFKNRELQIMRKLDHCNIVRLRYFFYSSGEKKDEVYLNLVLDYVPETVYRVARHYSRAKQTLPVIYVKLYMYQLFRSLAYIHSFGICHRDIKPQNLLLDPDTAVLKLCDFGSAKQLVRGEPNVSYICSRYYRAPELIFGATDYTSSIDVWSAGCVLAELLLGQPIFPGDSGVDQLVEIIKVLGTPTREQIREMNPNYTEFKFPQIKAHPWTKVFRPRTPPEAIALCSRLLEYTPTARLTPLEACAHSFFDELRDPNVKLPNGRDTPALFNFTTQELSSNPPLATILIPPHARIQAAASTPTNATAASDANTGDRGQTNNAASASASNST

| SMILES | EC50 (Right cardiac atrium [1]) [nM] | Activity (Right cardiac atrium [2]) [%] | Activity (Left cardiac atrium [3]) [%] | EC50 (Left cardiac atrium [4]) [nM] | inhibition at 50 µM (Aorta [5]) [%] | EC50 (Ileum [6]) [nM] | inhibition (INH) [8] [%] | IC50 [9] [µM] | viability at 48 h, 10 µM [10] [%] | viability at 48 h, 30 µM [12] [%] | inhibition at 50 µM (Ileum [14]) [%] | Activity (Right cardiac atrium [15]) [%] | Activity (Left cardiac atrium [16]) [%] | Activity [17] [%] | also measured |
| --- | --- | --- | --- | --- | --- | --- | --- | --- | --- | --- | --- | --- | --- | --- | --- |
| O=C1NC(=O)C2C1C1(Cl)c3ccccc3C2(Cl)c2ccccc21 (stereo unspecified) | 470 | 97 | 97 | 220 | 7 | 490 | 38 | 15 | 95 | 92 |  |  |  |  | inhibition at 1 µM (Ileum [7]): 68%; Activity [11]: 48% |
| O=C1NC(=O)C2C1C1c3ccccc3C2(/C=N/Cc2ccccc2)c2ccccc21 (stereo unspecified) | 2870 | 85 | 75 | 850 |  | 12100 | 4 |  |  |  | 85 |  |  |  | Activity (Right cardiac atrium [13]): 26%; Activity [11]: 51% |
| Nc1cccc2c1C1c3ccccc3C2C2C(=O)NC(=O)C12 (stereo unspecified) | 1870 | 92 | 82 | 1910 | 8 | 14700 | 11 |  |  |  | 97 | 42 |  |  |  |
| CC(=O)Nc1cccc2c1C1c3ccccc3C2C2C(=O)NC(=O)C12 (stereo unspecified) |  | 34 |  | 320 | 6 |  | 0 |  |  |  | 12 |  | 65 |  | Activity (Right cardiac atrium [13]): 8% |
| O=C1NC(=O)C2C3c4ccccc4C(c4ccc(Cl)cc43)C12 (stereo unspecified) | 2480 |  |  | 430 | 21 | 3330 | 39 | 15 | 91 | 97 |  | 47 | 80 | 87 | inhibition at 1 µM (Ileum [7]): 90% |
| CC(=O)c1ccc2c(c1)C1c3ccccc3C2C2C(=O)NC(=O)C12 (stereo unspecified) |  |  | 11 |  | 18 | 770 | 20 |  |  |  | 85 | 33 |  | 4 |  |
| CCCCCCCNC(=O)C12c3ccccc3C(c3ccccc31)C1C(=O)NC(=O)C12 (stereo unspecified) | 510 |  |  | 1910 | 6 | 3670 | 56 | 9 | 85 | 87 | 94 | 45 | 76 | 85 | Activity [18]: 55%; Activity [11]: 10% |
| COC(=O)C1=C(C)NC(C)=C(C(=O)OC)C1c1ccccc1[N+](=O)[O-] [NIFEDIPINE] |  |  |  |  |  | 1.5 |  |  |  |  |  |  |  |  | Activity (Left cardiac atrium [16]; Left cardiac atrium): 97%; Activity (Right cardiac atrium [19]): 85%; inhibition at 1 µM (Aorta [20]): 82%; inhibition at 0.005 µM (Ileum [21]): 70% |
| COCCOC(=O)C1=C(C)NC(C)=C(C(=O)OC(C)C)C1c1cccc([N+](=O)[O-])c1 (stereo unspecified) [NIMODIPINE] |  |  |  |  |  |  | 25 | 14 |  |  |  |  |  |  |  |
| Nc1ccc2c(c1)C1c3ccccc3C2C2C(=O)NC(=O)C12 (stereo unspecified) | 2200 | 79 | 74 | 1490 |  | 1270 | 6 |  |  |  |  |  |  |  | Activity (Right cardiac atrium [22]): 15%; inhibition at 10 µM (Ileum [23]): 90% |
| CC(=O)Nc1ccc2c(c1)C1c3ccccc3C2C2C(=O)NC(=O)C12 (stereo unspecified) | 2180 | 93 | 79 | 3650 | 10 | 2510 | 8 |  |  |  |  |  |  |  | Activity (Right cardiac atrium [13]): 37%; inhibition at 10 µM (Ileum [23]): 67% |
| O=C1NC(=O)C2C3c4ccccc4C(c4cccc(Cl)c43)C12 (stereo unspecified) | 1080 |  |  | 870 | 9 | 1180 | 37 | 11 | 92 | 93 |  | 37 | 93 | 94 | inhibition at 10 µM (Ileum [23]): 90% |
